High-throughput results: PubChem BioAssay, several laboratories
Only some compounds are listed: those with a hit (about 3.1% of all), similar ones and a draw of the others.
NadD inh – inhibitors of S. aureus NadD, primary screen, biochemical, colorimetric, uHTS. purified NadD enzyme, colorimetric absorbance read-out. inhibition, % at 20 µM. hit rate 0.78% among 360,000; in the data active = inhibition above about 26%
PP1 inh – PP1-alpha phosphatase inhibitors, primary screen, counter-screen for PP5 inhibitor project, biochemical, fluorescence, OMFP substrate, single point; Serine/threonine-protein phosphatase PP1-alpha catalytic subunit (Homo sapiens), P62136; purified PP1alpha; inhibition, % at 6.7 µM; hit rate 0.9% among 320,000;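 active = inhibition above the mean inhibition of all tested compounds plus 3 SD, computed separately for each screening campaign, cut at about 15% in these data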
Target sequence (P62136 whole entry, looked up): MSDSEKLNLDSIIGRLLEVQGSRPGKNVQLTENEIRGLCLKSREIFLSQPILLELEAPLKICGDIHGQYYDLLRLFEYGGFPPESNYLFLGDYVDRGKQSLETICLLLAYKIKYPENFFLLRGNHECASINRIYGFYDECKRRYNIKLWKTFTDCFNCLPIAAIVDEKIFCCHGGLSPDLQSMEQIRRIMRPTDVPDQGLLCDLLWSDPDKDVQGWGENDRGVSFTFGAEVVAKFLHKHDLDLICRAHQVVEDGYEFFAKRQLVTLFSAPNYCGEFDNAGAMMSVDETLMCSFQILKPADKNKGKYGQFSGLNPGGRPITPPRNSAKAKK
Myeloid diff MLP – induction of myeloid progenitor differentiation, primary screen, cell-based, flow cytometry, MLPCN library; ER-HoxA9 myeloid progenitors, lysozyme-GFP differentiation; calls only at 10 µM; hit rate 1% among 360,000; AID 624256, 2012;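 active = normalized GFP-positive differentiation at or above the plate's own cutoff, the solvent-only control mean plus 3 SD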;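 also: cells exposed to compound for four days before flow analysis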
HCV core dimer – inhibitors of HCV core protein dimerization, primary screen, biochemical, TR-FRET, high-throughput; TR-FRET GST/Flag-core106 dimerization, 1536-well; inhibition, % at 5 µM; hit rate 0.33% among 300,000;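 active = inhibition above the mean of all tested compounds plus 3 SD, set per screening campaign, cut at about 45% in these data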
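System – GST-tagged and Flag-tagged HCV core protein residues 1-106 · Repeats – one well for each compound · Technique – TR-FRET 671 and 617 nm emission · Doses – one concentration, 5 µM, in 0.5% DMSO · Times – 4 h, 22.5 °C incubation · Also added – Eu donor and XL665 acceptor anti-tag antibodies · Measure – percent inhibition of core106 dimerization signal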
PP5 primary – PP5 phosphatase inhibitors, primary screen, biochemical, fluorescence | purified PP5c, OMFP substrate fluorescence | hit rate 0.18% among 320,000 | inhibition, % at 6.7 µM | Serine/threonine-protein phosphatase 5 (Homo sapiens), P53041;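 active = inhibition above the campaign's mean inhibition across all tested compounds plus 3 SD, cut at about 9.5% in these data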;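 also: 0% = DMSO only and 100% = 100 µM cantharidin control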
CTSL1 counter – Fasciola hepatica cathepsin L1 inhibitors, primary screen, counter-screen for PFM18AAP inhibitor project, biochemical, QFRET, fluorogenic peptide substrate | recombinant F. hepatica cathepsin L1, Z-Leu-Arg-MCA fluorescence | inhibition, % at 5.96 µM | AID 1906, 2009 | hit rate 0.49% among 300,000;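 active = inhibition above the mean of all tested compounds plus 3 SD, set per screening campaign, cut at about 17% in these data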;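 also: 0% = plate median of test compound wells and 100% = 1 µM Z-Phe-Ala-diazomethylketone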
* marks the source's active call; other numbers are inactive results; i = inactive; ? = inconclusive; . = no result given; + = active, no number.

SMILES	NadD inh	PP1 inh	Myeloid diff MLP	HCV core dimer	PP5 primary	CTSL1 counter
COc1ccc(N2CCN(Cc3nc4scc(-c5cccs5)c4c(=O)[nH]3)CC2)cc1	3.3	-0.9	i	-6.9	-7.5	-1.4
COc1cccc(/C=C2/SC(=S)N(CC(=O)NNC(=O)c3ccccc3OC)C2=O)c1	39.3*	5.4	i	1.7	1.7	7.0
CCOC(=O)C1=C(O)/C(=C/c2ccc(OCC(=O)O)c(OCC)c2)SC1=Nc1ccccc1	17.3	3.7	i	3.1	1.4	7.3
C[C@H](CO)N1C[C@H](C)[C@@H](CN(C)C(=O)Nc2ccc(C(F)(F)F)cc2)Oc2ccc(NC(=O)Nc3ccc(C(F)(F)F)cc3)cc2C1=O	9.9	.	i	.	.	.
CCn1nc(C)c(/C=N/NC(=O)Cn2nnc(N)n2)c1C	-1.5	-7.0	+	1.6	-0.1	0.8
CCc1ccccc1OCC(=O)Nc1ccc(N2CCCC2)cc1C	22.7	.	+	.	.	.
C[C@@H]1CN([C@H](C)CO)C(=O)c2cc(NC(=O)Nc3ccc(C(F)(F)F)cc3)ccc2O[C@H]1CN(C)C(=O)Nc1ccc(F)cc1	12.5	.	+	.	.	.
NC(=O)C1CCCN(C(=O)CCC(=O)c2cccs2)C1 (centres undefined)	2.6	.	i	.	.	.
COc1cc(/C=C/c2nc3ccccc3s2)cc(OC)c1O	-8.4	-0.1	+	-3.8	1.2	5.6
CC(C)CC(NC(=O)C1CCC(C)CC1)C(=O)NCCN1CCOCC1 (centres undefined)	-3.7	0.0	i	-3.4	1.1	59.7*
CC1=CC(C)(C)n2c(O)c(N=NC(N)=S)c3c(C)ccc1c32	9.2	-1.0	+	5.3	-0.5	4.3
CN(C)c1ccc(/C=C/c2nc3ccccc3s2)cc1	3.9	6.9	+	-6.0	1.1	-3.3
COCCn1c(SCc2cc(=O)n3cc(C)ccc3n2)nc2ccccc2c1=O	.	-3.6	.	2.9	-0.2	1.0
O=C(N[C@@H](Cc1ccccc1)C(=O)OCc1ccccc1)c1nc[nH]c1C(=O)NC(c1ccccc1)c1ccccc1	12.9	17.1*	i	2.4	5.2	1.0
O=C(c1ccoc1)N1CCC2(CC1)Oc1ccc(F)cc1C(=O)C21CC(c2ccc(Cl)cc2)=NO1 (centres undefined)	20.0	4.7	+	17.3	4.3	-0.3
CC(=O)c1ccc(NC(=O)c2ccc([N+](=O)[O-])o2)cc1	-0.1	.	?	.	.	.
CC1(C(=O)O)CCCN1C(=O)c1ccccc1OC(F)(F)F (centres undefined)	5.1	.	i	.	.	.
CCSc1nnc(NC(=O)C2CC=CCC2C(=O)O)s1 (centres undefined)	-5.1	15.9*	i	4.8	-2.4	0.9
CN1C(=O)C(O)(CC(=O)/C=C/c2ccco2)c2ccccc21 (centres undefined)	-0.8	1.5	i	-3.6	0.3	6.9
Fc1ccc(/C=N/NC2=Nc3cccc4cccc2c34)cc1	10.2	2.4	+	-29.3	3.7	1.4
COc1ccc2c(CC(=O)Nc3ccc4nc(N5CCOCC5)sc4c3)coc2c1	2.0	.	i	.	.	.
CCCCCCCC[n+]1cccc(C(=O)N(CC)CC)c1	-1.6	-2.0	i	-12.6	-1.5	4.9
Cc1nc(NC(=O)c2ccccc2)sc1-c1csc(Nc2ccc(Cl)cc2)n1	.	-2.1	.	17.2	1.7	5.0
Cc1cc(/C=C2/SC(=S)N(c3cccc(C(F)(F)F)c3)C2=O)c(C)n1-c1cccnc1	44.2*	15.0	+	12.6	-1.0	3.1
COc1ccccc1/C=N/NC(=O)c1cccc(OC(F)(F)C(F)F)c1	-3.3	-1.9	i	-3.9	3.6	-0.1
COc1ccc(-c2ccc3c(c2)S(=O)(=O)c2cccc(C(=O)N4CCN(C5CCCCC5)CC4)c2C3=O)cc1OC	13.8	.	+	.	.	.
CC(=O)N1C(=O)c2cccc3cccc(c23)C(=O)N1C(C)=O	.	-1.6	.	-5.0	1.3	-10.5
